This note sets out measurements from ChEMBL document CHEMBL4414566, “Cytotoxicity and Anti-inflammatory Properties of Apigenin-Derived Isolaxifolin” (J Nat Prod, 2019).

The structures appear in SMILES notation. Activity calls are given as the source filed them. The calls are words filed in the database; no cut-off is given here.

The test system of one assay is MDA-MB-231. The assay is described as follows: Induction of cell cycle arrest in human MDA-MB-231 cells assessed as accumulation of cells at G2/M phase at 12.4 uM incubated for 48 hrs by PI/RNase staining based flow cytometric analysis (reference value: 10.4%). The class given is functional. In outline: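 Cell-cycle analysis: MDA-MB-231 cells were preincubated 24 h, then treated with 8.6, 12.4 or 17.3 μM for 48 h. Cells were pelleted, fixed in 75% ethanol at −20 °C overnight, and stained with PI/RNase for 15 min in the dark at ambient temperature. About 10 000 cells per well were analyzed by flow cytometry for DNA content.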
A general note: A flow cytometer gives signals particle by particle.

In a further assay the test system is RAW264.7. Nature of the assay: Antiinflammatory activity against LPS-activated mouse RAW264.7 cells assessed as reduction in TNFalpha mRNA expression at 3.1 uM preincubated with LPS for 24 hrs followed by compound addition and measured after 24 hrs by qRT-PCR analysis. The class given is functional, cell-based. In outline: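 RAW 264.7 cells (DMEM, 10% FBS, 37 °C, 5% CO2) seeded at 1 × 10^5/well and held 4 h. LPS 1.0 μg/mL was added for 24 h, then medium was replaced with test agent (0.8, 1.6, 3.1 μM or 2.3, 4.6, 9.2 μM) for 24 h. TNF-α and IL-6 transcripts were quantified by real-time qPCR against GAPDH. Triplicates, mean ± SD.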
(In general: Real-time PCR tracks product formation cycle by cycle.)

Take `CC(C)=CCc1c2c(c(O)c3c(=O)cc(-c4ccc(O)cc4)oc13)C=CC(C)(C)O2` [LAXIFOLIN]: the Activity in the assay on MDA-MB-231 amounted to 11.6%. The outcome with RAW264.7 was Active.
